Drawing on ChEMBL document CHEMBL3525985, “Regiospecificity and stereospecificity of human UDP-glucuronosyltransferases in the glucuronidation of estriol, 16-epiestriol, 17-epiestriol, and 13-epiestradiol” (Drug Metab Dispos, 2013), this text covers Drug metabolism, Km and Vmax for 13 molecules.

Data set [1] has as its target T1, UDP-glucuronosyltransferase 1A10 (Homo sapiens, UniProt Q9HAW8).
T1 sequence (Q9HAW8 whole entry): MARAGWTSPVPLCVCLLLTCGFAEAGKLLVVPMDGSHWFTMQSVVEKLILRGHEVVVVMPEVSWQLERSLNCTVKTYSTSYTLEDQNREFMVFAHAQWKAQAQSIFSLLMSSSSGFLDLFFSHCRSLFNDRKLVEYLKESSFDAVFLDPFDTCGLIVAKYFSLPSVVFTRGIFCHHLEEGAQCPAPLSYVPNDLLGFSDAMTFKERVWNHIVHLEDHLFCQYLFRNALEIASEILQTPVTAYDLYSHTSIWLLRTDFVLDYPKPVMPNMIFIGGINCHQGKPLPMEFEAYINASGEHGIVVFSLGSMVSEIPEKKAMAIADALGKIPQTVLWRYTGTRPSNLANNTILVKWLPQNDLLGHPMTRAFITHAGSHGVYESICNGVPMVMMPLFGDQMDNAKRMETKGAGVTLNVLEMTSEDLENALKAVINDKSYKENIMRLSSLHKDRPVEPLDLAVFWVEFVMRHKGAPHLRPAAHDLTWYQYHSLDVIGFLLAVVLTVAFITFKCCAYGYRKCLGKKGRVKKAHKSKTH
The data set can be described thus: Drug level assessed as recombinant human C-terminal His-tagged UGT1A10-mediated compound formation from 200 uM 16-epiestriol after 15 to 60 mins by […] analysis in presence of UDPGA. The following applies: recombinant enzyme. Format: ADME. The essentials: (§1)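 UGT-enriched insect cell membranes (5 or 50 µg) in 50 mM phosphate pH 7.4, 10 mM MgCl2, 5 mM UDPGA; substrate 200 µM in DMSO (10% final); 15–60 min at 37°C; stopped with perchloric acid, on ice, centrifuged; glucuronides resolved by HPLC. Triplicates, no-UDPGA controls; rates normalized to relative UGT expression; substrate consumption ≤10%.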

Data set [2] concerns the target T2, UDP-glucuronosyltransferase 2B7 (Homo sapiens, UniProt P16662).
T2 sequence (P16662 whole entry): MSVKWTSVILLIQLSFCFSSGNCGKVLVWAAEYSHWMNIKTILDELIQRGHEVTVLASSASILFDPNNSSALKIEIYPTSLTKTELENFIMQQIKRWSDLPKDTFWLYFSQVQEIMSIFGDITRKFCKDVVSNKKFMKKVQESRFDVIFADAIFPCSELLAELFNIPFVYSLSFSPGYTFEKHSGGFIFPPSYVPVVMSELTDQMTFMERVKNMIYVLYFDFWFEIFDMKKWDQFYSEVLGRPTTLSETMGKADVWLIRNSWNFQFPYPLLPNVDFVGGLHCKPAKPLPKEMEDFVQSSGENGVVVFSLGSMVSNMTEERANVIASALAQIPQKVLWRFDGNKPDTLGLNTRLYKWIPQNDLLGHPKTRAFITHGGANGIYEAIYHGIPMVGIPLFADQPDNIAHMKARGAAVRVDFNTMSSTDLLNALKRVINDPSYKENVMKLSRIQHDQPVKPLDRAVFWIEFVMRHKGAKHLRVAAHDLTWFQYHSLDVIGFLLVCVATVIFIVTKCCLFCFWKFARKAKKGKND
The data set can be described thus: Drug level assessed as recombinant human C-terminal His-tagged UGT2B7-mediated compound formation from 8 mg 16-epiestriol after 5 hrs by NMR spectroscopic analysis in presence of UDPGA. Format: ADME. To be noted: recombinant enzyme. The essentials:
(§2)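 Preparative biosynthesis: 4 mg 17-epiestriol or 8 mg 16-epiestriol with UGT2B7-enriched insect cell homogenate in 50 mM phosphate pH 7.4, 10 mM MgCl2, 50 mM UDPGA, 10% DMSO. Glucuronides fractionated by HPLC (0.1% HCOOH replacing phosphate, UV 280 nm), concentrated, lyophilized, then examined by NMR.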

For data set [3], the system named is C[C@]12CC[C@@H]3c4ccc(O)cc4CC[C@H]3[C@@H]1C[C@@H](O)[C@@H]2O. The data set can be described thus: Drug metabolism assessed as human UGT1A10 F93G mutant-mediated estriol-3-glucuronide formation after 15 to 60 mins by Michaelis-Menten equation analysis in presence of UDPGA. Format: ADME. The procedure, abridged:
(§3)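 UGT-enriched insect cell membranes (5 or 50 µg) were incubated with 0.2–300 µM aglycone in DMSO (10% final), 5 mM UDPGA, 10 mM MgCl2 and 50 mM phosphate pH 7.4 at 37°C. Reactions were stopped with perchloric acid and glucuronides measured by HPLC. Assays were in triplicate with substrate consumption ≤10%, rates normalized to relative UGT expression, and kinetics fitted to Michaelis-Menten.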

Data set [4] has as its system C[C@]12CC[C@@H]3c4ccc(O)cc4CC[C@H]3[C@@H]1C[C@H](O)[C@@H]2O. The data set can be described thus: Drug metabolism assessed as human UGT1A10 F93G mutant-mediated 16-epiestriol-3-glucuronide formation after 15 to 60 mins by Michaelis-Menten equation analysis in presence of UDPGA. Format: ADME. The procedure, abridged:
as §3

Data set [5] has as its system [H][C@@]12CCc3cc(O)ccc3[C@@]1([H])CC[C@]1(C)[C@H](O)[C@H](O)C[C@@]21[H]. The data set can be described thus: Drug metabolism assessed as human UGT1A10 F93G mutant-mediated 17-epiestriol-3-glucuronide formation after 15 to 60 mins by Michaelis-Menten equation analysis in presence of UDPGA. The class given is ADME. The procedure, abridged: as §3
Data set [6] has as its target T1, UDP-glucuronosyltransferase 1A10. The data set can be described thus: Drug level assessed as recombinant human C-terminal His-tagged UGT1A10-mediated compound formation from 200 uM estriol after 15 to 60 mins by […] analysis in presence of UDPGA. Format: ADME. To be noted: recombinant enzyme. The procedure, abridged:
as §1

The next data set deals with UGT2A2 (Homo sapiens). The data set can be described thus: Drug level assessed as recombinant human C-terminal His-tagged UGT2A2-mediated compound formation from at 200 uM 13-epiestradiol after 15 to 60 mins by HPLC analysis in presence of UDPGA. The following applies: recombinant enzyme.
The target in data set [7] is T2, UDP-glucuronosyltransferase 2B7. The data set can be described thus: Drug level assessed as recombinant human C-terminal His-tagged UGT2B7-mediated compound formation from 200 uM 17-epiestriol after 15 to 60 mins by HPLC analysis in presence of UDPGA. Format: ADME. To be noted: recombinant enzyme. The procedure, abridged: as §1
The target is the same in data set [8]. The data set can be described thus: Drug level assessed as recombinant human C-terminal His-tagged UGT2B7-mediated compound formation from 4 mg 17-epiestriol after 5 hrs by NMR spectroscopic analysis in presence of UDPGA. The class given is ADME. The following applies: recombinant enzyme. The essentials:
as §2

Substrate in data set [9]: C[C@]12CC[C@@H]3c4ccc(O)cc4CC[C@H]3[C@@H]1C[C@@H](O)[C@@H]2O
The data set can be described thus: Drug metabolism assessed as recombinant human C-terminal His-tagged UGT1A10-mediated estriol-3-glucuronide formation after 15 to 60 mins by Michaelis-Menten equation analysis in presence of UDPGA. The class given is ADME. The procedure, abridged:
(§4)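 For kinetics, the aglycone ranged from 0.2 to 300 μM in DMSO (10% final) with 5 mM UDPGA, 10 mM MgCl₂ and 50 mM phosphate pH 7.4. Enzyme was UGT-enriched insect cell membranes. Incubation was 15–60 min at 37°C, in triplicate, keeping substrate consumption ≤10%. Products were measured by HPLC and fitted to Michaelis-Menten. Rates were normalized to expression level.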

Substrate in data set [10]: C[C@]12CC[C@@H]3c4ccc(O)cc4CC[C@H]3[C@@H]1C[C@H](O)[C@@H]2O
The data set can be described thus: Drug metabolism assessed as recombinant human C-terminal His-tagged UGT1A10-mediated 16-epiestriol-3-glucuronide formation after 15 to 60 mins by Michaelis-Menten equation analysis in presence of UDPGA. Format: ADME. The procedure, abridged:
as §4

Substrate in data set [11]: [H][C@@]12CCc3cc(O)ccc3[C@@]1([H])CC[C@]1(C)[C@H](O)[C@H](O)C[C@@]21[H]
The data set can be described thus: Drug metabolism assessed as recombinant human C-terminal His-tagged UGT1A10-mediated 17-epiestriol-3-glucuronide formation after 15 to 60 mins by Michaelis-Menten equation analysis in presence of UDPGA. Format: ADME. The essentials: as §3

Substrate in data set [12]: C[C@]12CC[C@@H]3c4ccc(O)cc4CC[C@H]3[C@@H]1C[C@H](O)[C@@H]2O
The data set can be described thus: Drug metabolism assessed as recombinant human C-terminal His-tagged UGT2B7-mediated 16-epiestriol-16-glucuronide formation after 15 to 60 mins by Michaelis-Menten equation analysis in presence of UDPGA. Format: ADME. The procedure, abridged:
as §4

Substrate in data set [13]: C[C@]12CC[C@@H]3c4ccc(O)cc4CC[C@H]3[C@@H]1C[C@@H](O)[C@@H]2O
The data set can be described thus: Drug metabolism assessed as recombinant human C-terminal His-tagged UGT2B7-mediated estriol-16-glucuronide formation after 15 to 60 mins by Michaelis-Menten equation analysis in presence of UDPGA. The class given is ADME. The procedure, abridged: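 Kinetics with His-tagged UGT-enriched insect-cell membranes (5 or 50 µg): aglycone 0.2–300 µM in 10% DMSO, 5 mM UDPGA, 10 mM MgCl₂, 50 mM phosphate pH 7.4, 15–60 min at 37°C. Substrate consumption kept at or below 10%. Glucuronides quantified by HPLC in triplicate, rates normalized to expression, and data fitted to Michaelis-Menten.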

Substrate in data set [14]: [H][C@@]12CCc3cc(O)ccc3[C@@]1([H])CC[C@]1(C)[C@H](O)[C@H](O)C[C@@]21[H]
The data set can be described thus: Drug metabolism assessed as recombinant human C-terminal His-tagged UGT2B7-mediated 17-epiestriol-16-glucuronide formation after 15 to 60 mins by Michaelis-Menten equation analysis in presence of UDPGA. The class given is ADME. The procedure, abridged: as §3

For the molecule `C[C@]12CC[C@@H]3c4ccc(O)cc4CC[C@H]3[C@@H]1C[C@H](O)[C@@H]2O[C@@H]1O[C@H](C(=O)O)[C@@H](O)[C@H](O)[C@H]1O`, the Drug metabolism result in [1] and in data set [2] was “metabolite_detected” in each case.

The Km is the substrate concentration at which the rate is half of its maximum. Usually Vmax stands for the rate approached at saturating substrate. As for “UDP-glucuronosyltransferase 1A10 (Homo sapiens; F93G)”, the Km amounted to 230 µM in data set [3], 186 µM in data set [4] and 51.1 µM in data set [5]. The Vmax in data set [3] is 0.00754 µmol/min/mg; in data set [4] it was 0.00225 µmol/min/mg; in [5] it was 0.00571 µmol/min/mg.

`C[C@]12CC[C@@H]3c4ccc(O)cc4CC[C@H]3[C@@H]1C[C@@H](O)[C@@H]2O[C@@H]1O[C@H](C(=O)O)[C@@H](O)[C@H](O)[C@H]1O`: the Drug metabolism entry in data set [6] was “metabolite_detected”.

Turning to `C[C@@]12CC[C@@H]3c4ccc(O)cc4CC[C@H]3[C@@H]1CC[C@@H]2O[C@@H]1O[C@H](C(=O)O)[C@@H](O)[C@H](O)[C@H]1O`, the Drug metabolism entry in the data set on UGT2A2 (Homo sapiens) was “metabolite_detected”.

In the case of `C[C@]12CC[C@@H]3c4ccc(O[C@@H]5O[C@H](C(=O)O)[C@@H](O)[C@H](O)[C@H]5O)cc4CC[C@H]3[C@@H]1C[C@H](O)[C@@H]2O`, the Drug metabolism result in [1] is given as “metabolite_detected”.

`C[C@]12CC[C@@H]3c4ccc(O)cc4CC[C@H]3[C@@H]1C[C@@H](O[C@@H]1O[C@H](C(=O)O)[C@@H](O)[C@H](O)[C@H]1O)[C@@H]2O`: the Drug metabolism entry in data set [6] was “metabolite_detected”.

Turning to `C[C@]12CC[C@@H]3c4ccc(O[C@@H]5O[C@H](C(=O)O)[C@@H](O)[C@H](O)[C@H]5O)cc4CC[C@H]3[C@@H]1C[C@@H](O)[C@@H]2O`, the Drug metabolism result in data set [6] is on record as “metabolite_detected”.

As for `C[C@]12CC[C@@H]3c4ccc(O)cc4CC[C@H]3[C@@H]1C[C@H](O[C@@H]1O[C@H](C(=O)O)[C@@H](O)[C@H](O)[C@H]1O)[C@@H]2O`, the Drug metabolism result in [1] and in data set [2] was “metabolite_detected” throughout.

Turning to `C[C@]12CC[C@@H]3c4ccc(O[C@@H]5O[C@H](C(=O)O)[C@@H](O)[C@H](O)[C@H]5O)cc4CC[C@H]3[C@@H]1C[C@@H](O)[C@H]2O`, in [7], the Drug metabolism entry is listed as “metabolite_detected”.

Take `C[C@]12CC[C@@H]3c4ccc(O)cc4CC[C@H]3[C@@H]1C[C@@H](O)[C@H]2O[C@@H]1O[C@H](C(=O)O)[C@@H](O)[C@H](O)[C@H]1O`: the Drug metabolism entry in data set [8] and in data set [7] was “metabolite_detected” each time.

Consider `C[C@]12CC[C@@H]3c4ccc(O)cc4CC[C@H]3[C@@H]1C[C@@H](O[C@@H]1O[C@H](C(=O)O)[C@@H](O)[C@H](O)[C@H]1O)[C@H]2O`, for which the Drug metabolism result in data set [7] is “metabolite_not_detected”.

B1: UDP-glucuronosyltransferase 1A10 (Homo sapiens) (protein)
chain: T1 sequence (Q9HAW8 whole entry)
As to B1, the Km in data set [9] stood at 68.4 µM; in [10], 59.8 µM; in data set [11], 337 µM. The Vmax in data set [9] worked out at 0.0012 µmol/min/mg; in data set [10] it was 0.0077 µmol/min/mg; in data set [11], 0.000958 µmol/min/mg.

B2: UDP-glucuronosyltransferase 2B7 (Homo sapiens) (protein)
chain: T2 sequence (P16662 whole entry)
Consider B2, for which the Km in data set [12] is 38.4 µM; in [13], 10.3 µM; in data set [14], 0.6 µM. The Vmax in [12] was found to be 0.00387 µmol/min/mg; in [13], 0.00151 µmol/min/mg; in [14], 0.00082 µmol/min/mg.
